Assays:
[1] = Plasma protein binding in iv dosed human multiple myeloma patient at 15 mg/m'2 in first cycle and escalated to 20 mg/m'2 thereafter administered on days 1, 2, 8, 9, 15 and 16 of 28-day cycle over 2 to 10 mins by LC-MS/MS analysis; assay type: ADME, organism-based; conditions: read-out: PPB (converted)
Outline: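 Plasma taken at end of administration and 5 min after, on Days 1 and 15 of Cycle 1 and Day 15 of Cycle 2, was dialyzed 6 h at 37°C against pH 7.4 sodium phosphate buffer by rapid equilibrium dialysis. Samples were matrix-matched, extracted by acetonitrile precipitation and quantified by LC-MS/MS.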

[2] = AUC last in human patient with relapsed solid tumor at 20 mg/m'2, iv administered on days 1, 2, 8, 9, 15 and 16 of 28-day cycle over 2 to 10 mins measured on day 1 of cycle 1 by LC-MS/MS analysis; assay type: ADME, organism-based; design: route intravenous, time 0 - last; conditions: plasma
Outline: (§1)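 Patients with relapsed solid tumors (n=3) received carfilzomib IV at 20 mg/m2. Plasma was sampled on Days 1 and 16 of Cycle 1 before dosing, at end of administration, and at 5, 15, 30 min and 1, 2, 4 h after. Samples underwent solid phase extraction and LC-MS/MS with d10-carfilzomib internal standard over 0.100–200 ng/mL. Parameters were derived noncompartmentally (constant IV infusion model) from actual elapsed time from infusion start.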

[3] = Cmax in human patient with relapsed solid tumor at 20 mg/m'2, iv administered on days 1, 2, 8, 9, 15 and 16 of 28-day cycle over 2 to 10 mins measured on day 16 of cycle 1 by LC-MS/MS analysis; assay type: ADME, organism-based; design: route intravenous; conditions: in vivo; outline: as §1
Cytochrome P450 2C9 = Cytochrome P450 2C9 (Homo sapiens, UniProt P11712); experiment: Inhibition of CYP2C9 in human liver microsomes using diclofenac as substrate after 5 mins by LC-MS/MS analysis; assay type: ADME
Outline: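 Pooled HLM from 16 donors were incubated at 37°C in duplicate with carfilzomib 0.01–10 µM and probe substrate at about its Km. Substrates were phenacetin, amodiaquine, diclofenac, S-mephenytoin, dextromethorphan, testosterone and midazolam. Protein was 0.1 mg/mL, or 0.05 mg/mL with midazolam. Reactions ran 5 min without preincubation, then were quenched with acetonitrile. Metabolites were measured by LC-MS/MS relative to 0.5% acetonitrile controls.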

Cytochrome P450 1A2 = molecular target: T1, Cytochrome P450 1A2 (Homo sapiens, UniProt P05177); experiment: Drug metabolism in pooled human hepatocytes assessed as disapperance rate at 1 uM by LC-MS/MS analysis in presence of 30 uM CYP1A2 inhibitor furafylline; assay type: ADME, cell-based, Hepatocyte
T1 sequence (P05177 whole entry): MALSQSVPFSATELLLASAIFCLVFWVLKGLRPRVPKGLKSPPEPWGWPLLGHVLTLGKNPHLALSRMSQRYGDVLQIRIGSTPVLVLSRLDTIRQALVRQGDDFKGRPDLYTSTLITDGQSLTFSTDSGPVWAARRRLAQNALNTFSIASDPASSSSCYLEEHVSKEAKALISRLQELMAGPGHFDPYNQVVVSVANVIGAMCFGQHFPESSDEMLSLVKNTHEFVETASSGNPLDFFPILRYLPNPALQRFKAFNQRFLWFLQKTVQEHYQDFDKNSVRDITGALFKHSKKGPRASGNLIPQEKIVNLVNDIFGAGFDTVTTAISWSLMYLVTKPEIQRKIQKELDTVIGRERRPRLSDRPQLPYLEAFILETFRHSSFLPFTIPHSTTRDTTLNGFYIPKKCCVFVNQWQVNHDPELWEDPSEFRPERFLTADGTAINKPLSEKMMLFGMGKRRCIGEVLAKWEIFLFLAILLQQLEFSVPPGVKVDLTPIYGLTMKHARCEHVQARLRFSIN
Outline: (§2)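 Pooled human hepatocytes in suspension (~0.5 x 10^6 viable cells/mL) were incubated with 1 µM carfilzomib at 37°C under 5% CO2, with or without isoform-selective CYP chemical inhibitors. Reactions were quenched with acetonitrile at 0, 15, 30, 60 and 120 min. Carfilzomib was quantified by non-validated LC-MS/MS after protein precipitation.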

Cytochrome P450 3A [4] = molecular target: T2, Cytochrome P450 3A (Homo sapiens, UniProt P08684+P20815+Q9HB55+P24462); experiment: Time-dependent inhibition of CYP3A in human liver microsomes assessed as testosterone 6-hydroxylation using testosterone as substrate measured after 25-fold diution by LC-MS/MS analysis in presence of NADPH; assay type: ADME
Outline: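 Pooled HLM (16 donors, mixed gender) preincubated in duplicate with carfilzomib 0, 0.5, 1, 3, 5 and 8 µM plus NADPH-generating system (1 mM NADP, 5 mM glucose-6-phosphate, 1 unit/mL G6PDH) for 0–30 min. Microsomal protein in preincubation: 2.5 mg/mL (testosterone) or 1.25 mg/mL (midazolam). Aliquots then diluted 25-fold into 50 mM potassium phosphate, 3 mM MgCl2, 1 mM EDTA, pH 7.4. Residual activity measured over 5 min with testosterone 200 µM or midazolam 40 µM plus NADPH-generating mixture, 37°C. KI and kinact derived.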

Cytochrome P450 3A [5] = molecular target: T2, Cytochrome P450 3A; experiment: Decrease in CYP3A activity in human hepatocytes assessed as 6-betahydroxytestosterone formation using testosterone as substrate incubated for 3 days prior to substrate challenge for 30 mins by LC-MS/MS analysis; assay type: ADME, cell-based, Hepatocyte; conditions: 0.5 h
Outline: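 Hepatocytes from 3 donors were plated on collagen I and cultured 2 days, then treated 3 days with carfilzomib (0.1–2.5 µM), 0.08% DMSO, rifampicin 20 µM or β-naphthoflavone 20 µM, renewed daily. Cells were then incubated in serum-free medium in triplicate with testosterone 200 µM (CYP3A, 30 min, 6β-hydroxytestosterone) or phenacetin 100 µM (CYP1A2, 60 min, acetaminophenol). Products were measured by LC-MS/MS and expressed relative to DMSO.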

Cytochrome P450 2C19 = Cytochrome P450 2C19 (Homo sapiens, UniProt P33261); experiment: Drug metabolism in pooled human hepatocytes assessed as disapperance rate at 1 uM by LC-MS/MS analysis in presence of 10 uM CYP2C19 inhibitor (+)-N-3-benzylnirvanol; assay type: ADME, cell-based, Hepatocyte; outline: as §2
Sequence of Cytochrome P450 2C19 (P33261 whole entry): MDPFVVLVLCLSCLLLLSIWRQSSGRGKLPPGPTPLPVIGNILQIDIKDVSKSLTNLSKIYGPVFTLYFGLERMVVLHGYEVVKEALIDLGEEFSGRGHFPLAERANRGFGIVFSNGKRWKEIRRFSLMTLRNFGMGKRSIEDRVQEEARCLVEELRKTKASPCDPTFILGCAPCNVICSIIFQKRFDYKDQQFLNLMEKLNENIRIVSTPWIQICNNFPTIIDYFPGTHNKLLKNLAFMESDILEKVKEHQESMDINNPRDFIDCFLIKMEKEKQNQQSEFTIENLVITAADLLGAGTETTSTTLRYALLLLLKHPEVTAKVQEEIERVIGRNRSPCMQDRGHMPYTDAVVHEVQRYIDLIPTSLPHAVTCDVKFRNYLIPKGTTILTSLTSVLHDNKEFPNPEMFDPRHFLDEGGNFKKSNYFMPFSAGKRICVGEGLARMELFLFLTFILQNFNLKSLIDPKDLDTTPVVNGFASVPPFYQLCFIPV

Sequence of Cytochrome P450 2C9 (P11712 whole entry): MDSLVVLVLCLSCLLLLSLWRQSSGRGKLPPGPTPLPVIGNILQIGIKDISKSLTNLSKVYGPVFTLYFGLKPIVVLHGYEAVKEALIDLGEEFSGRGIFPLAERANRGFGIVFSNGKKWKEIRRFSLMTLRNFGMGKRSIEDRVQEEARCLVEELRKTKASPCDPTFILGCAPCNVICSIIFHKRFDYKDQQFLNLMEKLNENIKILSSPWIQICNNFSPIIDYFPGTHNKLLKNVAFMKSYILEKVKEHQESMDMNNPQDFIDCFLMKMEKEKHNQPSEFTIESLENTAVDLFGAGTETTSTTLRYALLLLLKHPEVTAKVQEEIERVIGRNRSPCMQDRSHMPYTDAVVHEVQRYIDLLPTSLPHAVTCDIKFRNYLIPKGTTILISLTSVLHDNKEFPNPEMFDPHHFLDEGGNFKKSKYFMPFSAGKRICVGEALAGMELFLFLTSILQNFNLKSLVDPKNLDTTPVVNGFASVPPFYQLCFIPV

## CC(C)C[C@H](NC(=O)[C@H](CCc1ccccc1)NC(=O)CN1CCOCC1)C(=O)N[C@@H](Cc1ccccc1)C(=O)N[C@@H](CC(C)C)C(=O)[C@@]1(C)CO1 [CARFILZOMIB]
[1]
  fraction unbound: 0.024
[2]
  AUC(0-t): 238 ng·h/mL
[3]
  Cmax: 3710 ng/mL
Cytochrome P450 2C9
  IC50: > 10 µM
Cytochrome P450 1A2
  Drug metabolism: 0.016 min⁻¹
Cytochrome P450 3A [4]
  inhibition (INH): Active
Cytochrome P450 3A [5]
  inhibition (INH): Dose-dependent effect
Cytochrome P450 2C19
  Drug metabolism: 0.016 min⁻¹

From ChEMBL document CHEMBL3526139, “Clinical pharmacokinetics, metabolism, and drug-drug interaction of carfilzomib” (Drug Metab Dispos, 2013)
